Results of several laboratories.
Target: Mitogen-activated protein kinase 13 (MAPK13, Homo sapiens, UniProt O15264)
One construct used (O15264 1-365): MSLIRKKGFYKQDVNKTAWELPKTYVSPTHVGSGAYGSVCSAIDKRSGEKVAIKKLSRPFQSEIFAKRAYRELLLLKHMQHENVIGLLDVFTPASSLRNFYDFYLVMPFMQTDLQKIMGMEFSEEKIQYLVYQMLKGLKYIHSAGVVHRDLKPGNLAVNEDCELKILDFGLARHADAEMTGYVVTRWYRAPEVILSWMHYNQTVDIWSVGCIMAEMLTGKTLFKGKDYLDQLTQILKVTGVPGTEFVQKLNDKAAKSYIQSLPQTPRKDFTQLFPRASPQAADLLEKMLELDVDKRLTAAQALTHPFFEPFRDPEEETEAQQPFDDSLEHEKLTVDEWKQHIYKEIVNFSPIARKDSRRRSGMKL

| Compound | read-out | mode | technique | concentration | quantity | result |
| --- | --- | --- | --- | --- | --- | --- |
| Cn1c2c(c3ccc(Cl)c(Cl)c31)C(C#N)C1(CCOCC1)NC2=O (centres unmarked) | thermal stability |  | DSF | 10 µM | ΔTm | 0.4 °C |
| Nc1nc(NC2CCCCC2)sc1C(=O)c1ccccc1 | enzyme activity | inhibitor |  | 10 µM | remaining activity | 67% |
| Cn1c2c(c3ccc(Cl)c(Cl)c31)C(C#N)C1(CCNCC1)NC2=O (racemic) | thermal stability |  | DSF | 10 µM | ΔTm | 0.5 °C |
| COc1cc(/C=C/C(=O)CC(=O)/C=C/c2ccc(O)c(OC)c2)ccc1O | enzyme activity | inhibitor |  | 1 µM | activity vs control | 105% |
| CNC(=O)Nc1ccc2c(c1)[C@@]1(CC2)OC(=O)N(CC(=O)N(Cc2ccc(F)cc2)[C@@H](C)C(F)(F)F)C1=O | cell-free assay |  | competition with immobilised ligand | 1 µM | remaining binding | 97% |
| Cc1cnc(NC2CCOCC2)nc1-n1cnc(C(=O)NC(CN)c2cc(F)cc(Cl)c2)c1 (centres unmarked) | enzyme activity | inhibitor | radiometric | 1 µM | remaining activity | 28% |
| CCN(CC)CCNC(=O)c1c(C)[nH]c(/C=C2\C(=O)Nc3ccc(F)cc32)c1C | enzyme activity | inhibitor |  | 0.3 µM | inhibition | -17% |
| Cc1nccc(COC(=O)N2C[C@@H]3[C@@H](CNC(=O)c4ccc5[nH]nnc5c4)[C@@H]3C2)n1 | cell-free assay |  | competition with immobilised ligand | 1 µM | remaining binding | 98% |
| CC1(C)NC(=O)c2[nH]c3c(Cl)c(Cl)ccc3c2C1C#N (centres unmarked) | thermal stability |  | DSF | 10 µM | ΔTm | 0.9 °C |
| FC(F)c1nc2ccccc2n1-c1nc(N2CCOCC2)nc(N2CCOCC2)n1 | enzyme activity | inhibitor |  | 10 µM | remaining activity | 107% |
| COc1cc2ncnc(Nc3ccc(Oc4ccccc4)c(C)c3C)c2cc1OC | enzyme activity | inhibitor |  | 1 µM | inhibition | 2% |
| CCCOc1ccc(OC)c(F)c1C(=O)c1ccc(C(=O)N[C@@H]2CNC[C@H]2NC(=O)c2ccc3[nH]ncc3c2)cc1 | enzyme activity | inhibitor |  | 10 µM | remaining activity | 93% |
| Cn1c2c(Cl)c(Cl)ccc2c2cc(N)[nH]c(=O)c21 | thermal stability |  | DSF | 10 µM | ΔTm | 0.5 °C |
| Cc1ccc(C(=O)Nc2ccc(CN3CCN(C)CC3)c(C(F)(F)F)c2)cc1C#Cc1cnc2cccnn12 | enzyme activity | inhibitor |  | 23.5 nM | remaining activity | 93% |
| O=C(Nc1cnn(-c2csc(C(=O)NC3COC3)c2)c1)Nc1c(F)cccc1Cl | enzyme activity | inhibitor |  | 5 µM | remaining activity | 98.4% |
| COc1cc(Nc2cnc(C#N)c(O[C@H](C)CN(C)C)n2)ncc1-c1cnn(C)c1 | enzyme activity | inhibitor | radiometric | 10 µM | remaining activity | 73% |
| O=C(NS(=O)(=O)c1ccc(NCC2CCOCC2)c([N+](=O)[O-])c1)c1ccc(N2CCN(Cc3ccc(C(F)(F)F)cc3-c3ccc(Cl)cc3)CC2)cc1Oc1cnc2[nH]ccc2c1 | cell-free assay |  | competition with immobilised ligand | 1 µM | remaining binding | 99% |
| CCCS(=O)(=O)Nc1ccc(F)c(C(=O)c2c[nH]c3ncc(-c4ccc(Cl)cc4)cc23)c1F | enzyme activity | inhibitor |  | 1 µM | inhibition | < 10% |

| Compound | read-out | mode | technique | concentration | quantity | result |
| --- | --- | --- | --- | --- | --- | --- |
| O=C(Nc1cnn(-c2csc(C(=O)NC3COC3)c2)c1)Nc1ccccc1Cl | enzyme activity | inhibitor |  | 5 µM | remaining activity | 122% |
| CC1=C(C#N)[C@@H](c2ccc3[nH]nc(C)c3c2)C(C#N)=C(c2ccc(Cl)cc2)N1 | cell-free assay |  | competition with immobilised ligand | 1 µM | remaining binding | 100% |
| Cc1ccc(Nc2nccc(N(C)c3ccc4c(C)n(C)nc4c3)n2)cc1S(N)(=O)=O | enzyme activity | inhibitor |  | 10 µM | inhibition | 0% |
| CNCc1ccccc1-c1csc([C@H](C)Nc2nc(C)nc3cc(OC)c(OC)cc23)c1 | cell-free assay |  | competition with immobilised ligand | 1 µM | remaining binding | 100% |
| COc1cc2c(Nc3ccc(Br)cc3F)ncnc2cc1OCC1CCN(C)CC1 | cell-free assay |  |  | 0.5 µM | remaining signal | 95.5% |
| Cn1c2c(Cl)c(Cl)ccc2c2cn[nH]c(=O)c21 | thermal stability |  | DSF | 10 µM | ΔTm | 0 °C |
| N#CCCc1ccc2c(c1)-c1[nH]c3ccc([N+](=O)[O-])cc3c1CC(=O)N2 | cell-free assay |  |  | 0.5 µM | remaining signal | 98.2% |
| CCC(=O)N[C@@H]1CC[C@H](C(=O)N(C)c2ccc(-c3nc4ccccc4o3)cc2)C1 | cell-free assay |  | competition with immobilised ligand | 1 µM | remaining binding | 100% |
| CNC(=O)c1cc(Oc2ccc(NC(=O)Nc3ccc(Cl)c(C(F)(F)F)c3)cc2)ccn1 | enzyme activity | inhibitor |  | 10 µM | inhibition | 56% |
| CC(C)(C)c1nc2c(s1)c1nc(N)ncc1c1ccc(NS(=O)(=O)c3c(F)cccc3F)c(F)c12 | enzyme activity | inhibitor | radiometric | 1 µM | remaining activity | 91% |
| Cc1ccc(NC(=O)c2ccc(C)c(C(F)(F)F)c2)cc1C#Cc1nn(C2CCC(O)CC2)c2ncnc(N)c12 (centres unmarked) | cell-free assay |  |  | 10 µM | remaining signal | 80% |
| CN(C)C1CCN(CC#Cc2nn(C3CCCC3)c3nc(NCc4ccccc4)ncc23)C1 (centres unmarked) | enzyme activity | inhibitor | FRET | 10 µM | inhibition | 2% |
| O=C(Nc1ccc(Oc2ccc(F)cc2)cc1)N1CCc2ncccc2[C@H]1c1ccc(F)cc1 | cell-free assay |  | competition with immobilised ligand | 1 µM | remaining binding | 96% |
| CCOc1cc(-c2nncn2C)ccc1Nc1ncc2cc(C)nc(NCC(C)(C)C)c2n1 | enzyme activity | inhibitor | FRET | 1 µM | inhibition | < 15% |
| Nc1nc(Nc2ccccc2)sc1C(=O)c1c(F)cccc1F | enzyme activity | inhibitor |  | 10 µM | remaining activity | 62% |
| O=C(Nc1cccnn1)N1CCC(=Cc2cccc(Oc3ccc(C(F)(F)F)cn3)c2)CC1 | cell-free assay |  | competition with immobilised ligand | 1 µM | remaining binding | 86% |
| O=C1NC(=O)c2cc(Nc3ccc(F)cc3)c(Nc3ccc(F)cc3)cc21 | cell-free assay |  |  | 0.5 µM | remaining signal | 99.4% |
